The molecules below were run against Cyclin-dependent kinase 1/cyclin B (Homo sapiens, UniProt P06493) (assay: Inhibition of [32P]ATP binding to Cyclin dependent kinase 1-cyclin B).
Format: protein-complex assay
Summary of the method: (§1)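 Human recombinant Cdk–cyclin holoenzymes expressed in insect cells via baculovirus. Each reaction held 20 ng enzyme, 1 µg GST-retinoblastoma substrate and inhibitor dilutions in 20 mM Tris pH 7.4, 50 mM NaCl, 1 mM DTT, 10 mM MgCl2. Started with [32P]ATP (0.25 µCi), at 25 µM for Cdk4 or 12 µM for Cdk2/E, Cdk2/A and Cdc2/B. Ran 15 min at 25 °C. Stopped with TCA and precipitated ≥1 h at 4 °C.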

Row | IC50 | SMILES
1 | > 5000 nM | COC(=O)c1c(C)c2cnc(Nc3ccc(N4CCNCC4)cc3)nc2n(C2CCCC2)c1=O
2 | 1870 nM | Cc1c(I)c(=O)n(C2CCCC2)c2nc(Nc3ccc(N4CCNCC4)cc3)ncc12
3 | > 5000 nM | Cc1cc(=O)n(C2CCCC2)c2nc(Nc3ccc(N4CCC(CCCO)CC4)cc3)ncc12
4 | > 5000 nM | Cc1cc(=O)n(C2CCCC2)c2nc(Nc3ccc(N4CCN(C)CC4)cc3)ncc12
5 | > 5000 nM | Cc1c(Cl)c(=O)n(C2CCCC2)c2nc(Nc3ccc(N4CCNCC4)cc3)ncc12
6 | 275 nM | O=c1ccc2cnc(Nc3ccc(N4CCOCC4)cc3)nc2n1C1CCCC1
7 | > 5000 nM | Cc1cc(=O)n(CCC(C)C)c2nc(Nc3ccc(N4CCNCC4)cc3)ncc12
8 | 4120 nM | CCc1c(C)c2cnc(Nc3ccc(N4CCNCC4)cc3)nc2n(C2CCCC2)c1=O
9 | > 5000 nM | Cc1cc(=O)n(C2CCCC2)c2nc(Nc3ccc(N4CCNCC4)c(Cl)c3)ncc12

These molecules were tested against Cyclin-dependent kinase 4/cyclin D (Homo sapiens, UniProt P11802) (assay: Inhibition of [32P]ATP binding to Cyclin dependant kinase 4-cyclin D).
Format: protein-complex assay
Summary of the method: as §1

Row | IC50 | SMILES
10 | 4 nM | COC(=O)c1c(C)c2cnc(Nc3ccc(N4CCNCC4)cc3)nc2n(C2CCCC2)c1=O
11 | 5 nM | Cc1c(I)c(=O)n(C2CCCC2)c2nc(Nc3ccc(N4CCNCC4)cc3)ncc12
12 | 114 nM | Cc1cc(=O)n(C2CCCC2)c2nc(Nc3ccc(N4CCC(CCCO)CC4)cc3)ncc12
13 | 18 nM | Cc1cc(=O)n(C2CCCC2)c2nc(Nc3ccc(N4CCN(C)CC4)cc3)ncc12
14 | 16 nM | Cc1c(Cl)c(=O)n(C2CCCC2)c2nc(Nc3ccc(N4CCNCC4)cc3)ncc12
15 | 10 nM | O=c1ccc2cnc(Nc3ccc(N4CCOCC4)cc3)nc2n1C1CCCC1
16 | 1080 nM | Cc1cc(=O)n(CCC(C)C)c2nc(Nc3ccc(N4CCNCC4)cc3)ncc12
17 | 25 nM | CCc1c(C)c2cnc(Nc3ccc(N4CCNCC4)cc3)nc2n(C2CCCC2)c1=O
18 | 28 nM | Cc1cc(=O)n(C2CCCC2)c2nc(Nc3ccc(N4CCNCC4)c(Cl)c3)ncc12

The molecules below were run against Cyclin-dependent kinase 2/cyclin A (Homo sapiens, UniProt P24941) (assay: Inhibition of [32P]ATP binding to Cyclin dependent kinase 2-cyclin A).
Format: protein-complex assay
Summary of the method: (§2)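 Human recombinant Cdk–cyclin holoenzymes expressed in insect cells via baculovirus. Each reaction held 20 ng enzyme, 1 µg GST-retinoblastoma substrate and inhibitor dilutions in 20 mM Tris pH 7.4, 50 mM NaCl, 1 mM DTT, 10 mM MgCl2. Stopped with TCA and precipitated ≥1 h at 4 °C.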

Row | IC50 | SMILES
19 | 2820 nM | COC(=O)c1c(C)c2cnc(Nc3ccc(N4CCNCC4)cc3)nc2n(C2CCCC2)c1=O
20 | 443 nM | Cc1c(I)c(=O)n(C2CCCC2)c2nc(Nc3ccc(N4CCNCC4)cc3)ncc12
21 | > 5000 nM | Cc1cc(=O)n(C2CCCC2)c2nc(Nc3ccc(N4CCC(CCCO)CC4)cc3)ncc12
22 | > 5000 nM | Cc1cc(=O)n(C2CCCC2)c2nc(Nc3ccc(N4CCN(C)CC4)cc3)ncc12
23 | 1620 nM | Cc1c(Cl)c(=O)n(C2CCCC2)c2nc(Nc3ccc(N4CCNCC4)cc3)ncc12
24 | 28 nM | O=c1ccc2cnc(Nc3ccc(N4CCOCC4)cc3)nc2n1C1CCCC1
25 | > 5000 nM | Cc1cc(=O)n(CCC(C)C)c2nc(Nc3ccc(N4CCNCC4)cc3)ncc12
26 | 1540 nM | CCc1c(C)c2cnc(Nc3ccc(N4CCNCC4)cc3)nc2n(C2CCCC2)c1=O
27 | > 5000 nM | Cc1cc(=O)n(C2CCCC2)c2nc(Nc3ccc(N4CCNCC4)c(Cl)c3)ncc12

Each molecule was assayed against Cyclin-dependent kinase 2/cyclin E (Homo sapiens, UniProt P24941) (assay: Inhibition of [32P]ATP binding to Cyclin dependent kinase 2-cyclin E).
Format: protein-complex assay
Summary of the method: as §2

Row | IC50 | SMILES
28 | > 5000 nM | COC(=O)c1c(C)c2cnc(Nc3ccc(N4CCNCC4)cc3)nc2n(C2CCCC2)c1=O
29 | 365 nM | Cc1c(I)c(=O)n(C2CCCC2)c2nc(Nc3ccc(N4CCNCC4)cc3)ncc12
30 | > 5000 nM | Cc1cc(=O)n(C2CCCC2)c2nc(Nc3ccc(N4CCC(CCCO)CC4)cc3)ncc12
31 | > 5000 nM | Cc1cc(=O)n(C2CCCC2)c2nc(Nc3ccc(N4CCN(C)CC4)cc3)ncc12
32 | 1500 nM | Cc1c(Cl)c(=O)n(C2CCCC2)c2nc(Nc3ccc(N4CCNCC4)cc3)ncc12
33 | 85 nM | O=c1ccc2cnc(Nc3ccc(N4CCOCC4)cc3)nc2n1C1CCCC1
34 | > 5000 nM | Cc1cc(=O)n(CCC(C)C)c2nc(Nc3ccc(N4CCNCC4)cc3)ncc12
35 | 1650 nM | CCc1c(C)c2cnc(Nc3ccc(N4CCNCC4)cc3)nc2n(C2CCCC2)c1=O
36 | > 5000 nM | Cc1cc(=O)n(C2CCCC2)c2nc(Nc3ccc(N4CCNCC4)c(Cl)c3)ncc12

— ChEMBL document CHEMBL1143565, “Pyrido[2,3-d]pyrimidin-7-ones as specific inhibitors of cyclin-dependent kinase 4” (J Med Chem, 2005)
